Blank lines part the entries; values can stand above or below the compound they belong to. *1 amine or outer side, *2 acyl side, *3 side chain or, on linkers, in order; H or OH if unused. Where a SMILES comes first, the peptide text is derived from it. Bridges are numbered along the chain shown (N, C = ends). [ ]: non-standard residue; d: D form. The star is where a group is joined. Staurosporine = CO[C@@H]1[C@H](N(C)*)C[C@H]2O[C@]1(C)n1c3ccccc3c3c4c(c5c6ccccc6n2c5c31)C(=O)NC4; Suc = O=C(CCC(=O)[*:2])[*:1]; Dap = NC[C@H](N)C(=O)O; βAla = NCCC(=O)O
What was measured:
[1] = target: T1, Serine/threonine-protein kinase PLK4 (Homo sapiens) (UniProt O00444); assay: Binding affinity to human PLK4 at 500 nM by cell-based competition binding assay relative to control in presence of DTT
T1 sequence (whole entry): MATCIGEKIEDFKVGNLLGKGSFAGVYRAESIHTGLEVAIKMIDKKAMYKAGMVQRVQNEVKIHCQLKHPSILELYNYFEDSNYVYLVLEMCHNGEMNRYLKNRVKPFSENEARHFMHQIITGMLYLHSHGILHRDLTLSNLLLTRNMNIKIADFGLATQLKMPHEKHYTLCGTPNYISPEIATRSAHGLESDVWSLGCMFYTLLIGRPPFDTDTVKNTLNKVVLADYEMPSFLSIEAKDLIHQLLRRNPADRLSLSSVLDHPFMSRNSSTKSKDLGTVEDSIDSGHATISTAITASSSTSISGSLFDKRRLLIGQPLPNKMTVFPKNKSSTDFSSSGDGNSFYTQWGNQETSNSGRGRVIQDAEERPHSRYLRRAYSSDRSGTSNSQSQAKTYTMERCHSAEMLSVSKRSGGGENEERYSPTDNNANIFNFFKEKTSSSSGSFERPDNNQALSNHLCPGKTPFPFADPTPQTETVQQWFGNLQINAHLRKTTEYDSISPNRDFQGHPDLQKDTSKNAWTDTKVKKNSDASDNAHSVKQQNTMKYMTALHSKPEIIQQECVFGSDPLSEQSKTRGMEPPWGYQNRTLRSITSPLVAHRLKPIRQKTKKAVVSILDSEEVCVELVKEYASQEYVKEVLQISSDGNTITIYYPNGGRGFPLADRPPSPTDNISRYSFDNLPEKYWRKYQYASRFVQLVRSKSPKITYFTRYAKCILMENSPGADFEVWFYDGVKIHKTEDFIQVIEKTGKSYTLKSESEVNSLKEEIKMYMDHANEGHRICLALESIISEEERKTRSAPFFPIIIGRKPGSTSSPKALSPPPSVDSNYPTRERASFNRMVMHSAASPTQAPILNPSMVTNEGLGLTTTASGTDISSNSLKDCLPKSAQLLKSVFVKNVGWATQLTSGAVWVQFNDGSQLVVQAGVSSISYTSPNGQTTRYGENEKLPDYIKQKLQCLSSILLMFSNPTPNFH

[2] = target: T2, Activin receptor type-1B (Homo sapiens) (UniProt P36896); assay: Binding affinity to human ACVR1B at 500 nM by cell-based competition binding assay relative to control in presence of DTT
T2 sequence (whole entry): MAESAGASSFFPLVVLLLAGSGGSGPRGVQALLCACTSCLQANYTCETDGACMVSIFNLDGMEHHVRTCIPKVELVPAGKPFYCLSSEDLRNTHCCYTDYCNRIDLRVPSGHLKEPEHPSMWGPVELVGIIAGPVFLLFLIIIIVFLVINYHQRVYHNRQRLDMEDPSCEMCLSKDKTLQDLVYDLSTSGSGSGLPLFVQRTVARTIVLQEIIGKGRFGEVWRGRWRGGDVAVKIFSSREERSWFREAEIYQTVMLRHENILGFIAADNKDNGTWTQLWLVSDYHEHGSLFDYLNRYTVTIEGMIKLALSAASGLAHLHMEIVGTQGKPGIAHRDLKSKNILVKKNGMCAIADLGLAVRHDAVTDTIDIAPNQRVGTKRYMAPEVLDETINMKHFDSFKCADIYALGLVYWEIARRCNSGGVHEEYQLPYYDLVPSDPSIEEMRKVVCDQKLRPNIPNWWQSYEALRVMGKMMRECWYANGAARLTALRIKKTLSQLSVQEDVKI
Method in brief: (§1)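 Kinase binding profiling ran on a commercial (Ambit) competitive binding screen against a panel of 90 kinases. The screen used reducing conditions with 7.5 mM DTT. To withstand the DTT, the bivalent ligand was tested as its amide isostere, with the disulfide replaced. A staurosporine derivative carrying a 3 β-alanine linker was run as the reference compound.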

[3] = target: RAC-beta serine/threonine-protein kinase (Homo sapiens) (UniProt P31751); assay: Binding affinity to human AKT2 at 500 nM by cell-based competition binding assay relative to control in presence of DTT; method in brief: as §1
[4] = target: Dual specificity mitogen-activated protein kinase kinase 1 (Homo sapiens) (UniProt Q02750); assay: Binding affinity to human MEK1 at 500 nM by cell-based competition binding assay relative to control in presence of DTT
Method in brief: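 Kinase binding profile from a commercial panel of 90 kinases, run as a competitive binding assay. The panel was screened under reducing conditions of 7.5 mM DTT. Signal was compared with the untreated control.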

[5] = target: Dual specificity tyrosine-phosphorylation-regulated kinase 1B (Homo sapiens) (UniProt Q9Y463); assay: Binding affinity to human DYRK1B at 200 nM by cell-based competition binding assay relative to control in presence of DTT
Method in brief: (§2)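 Commercial (Ambit) competitive kinase-binding panel of 90 kinases measured the binding profile. Run under reducing conditions of 7.5 mM DTT. Binding is expressed relative to control.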

[6] = target: Mitogen-activated protein kinase 8 (Homo sapiens) (UniProt P45983); assay: Binding affinity to human JNK1 at 200 nM by cell-based competition binding assay relative to control in presence of DTT
Method in brief: (§3)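 Competition binding screen (Ambit) across a panel of 90 kinases, scoring test ligand displacement of each kinase's binding relative to control. The screen ran under reducing conditions with 7.5 mM DTT.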

[7] = target: T3, Testis-specific serine/threonine-protein kinase 1 (Homo sapiens) (UniProt Q9BXA7); assay: Binding affinity to human TSSK1 at 200 nM by cell-based competition binding assay relative to control in presence of DTT
T3 sequence (whole entry): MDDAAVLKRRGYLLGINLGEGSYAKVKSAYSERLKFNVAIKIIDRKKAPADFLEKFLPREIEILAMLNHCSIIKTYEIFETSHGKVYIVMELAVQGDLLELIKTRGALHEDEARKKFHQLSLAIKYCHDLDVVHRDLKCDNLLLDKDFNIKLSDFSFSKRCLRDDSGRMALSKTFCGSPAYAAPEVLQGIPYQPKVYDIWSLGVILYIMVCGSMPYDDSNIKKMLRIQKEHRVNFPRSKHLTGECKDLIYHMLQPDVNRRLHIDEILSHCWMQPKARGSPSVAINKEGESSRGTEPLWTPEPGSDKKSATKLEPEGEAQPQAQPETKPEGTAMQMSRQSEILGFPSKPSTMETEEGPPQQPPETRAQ

[8] = target: Serine/threonine-protein kinase B-raf (Homo sapiens) (UniProt P15056); assay: Binding affinity to human BRAF at 50 nM by cell-based competition binding assay relative to control in presence of DTT; method in brief: as §1
[9] = target: Dual specificity tyrosine-phosphorylation-regulated kinase 1B (Homo sapiens) (UniProt Q9Y463); assay: Binding affinity to human DYRK1B at 50 nM by cell-based competition binding assay relative to control in presence of DTT; method in brief: as §2
[10] = target: MAP kinase-interacting serine/threonine-protein kinase 2 (Homo sapiens) (UniProt Q9HBH9); assay: Binding affinity to human MKNK2 at 50 nM by cell-based competition binding assay relative to control in presence of DTT
[11] = target: Mitogen-activated protein kinase 9 (Homo sapiens) (UniProt P45984); assay: Binding affinity to human JNK2 at 50 nM by cell-based competition binding assay relative to control in presence of DTT; method in brief: as §3
Sequence of Mitogen-activated protein kinase 9 (Homo sapiens) (P45984 whole entry, looked up): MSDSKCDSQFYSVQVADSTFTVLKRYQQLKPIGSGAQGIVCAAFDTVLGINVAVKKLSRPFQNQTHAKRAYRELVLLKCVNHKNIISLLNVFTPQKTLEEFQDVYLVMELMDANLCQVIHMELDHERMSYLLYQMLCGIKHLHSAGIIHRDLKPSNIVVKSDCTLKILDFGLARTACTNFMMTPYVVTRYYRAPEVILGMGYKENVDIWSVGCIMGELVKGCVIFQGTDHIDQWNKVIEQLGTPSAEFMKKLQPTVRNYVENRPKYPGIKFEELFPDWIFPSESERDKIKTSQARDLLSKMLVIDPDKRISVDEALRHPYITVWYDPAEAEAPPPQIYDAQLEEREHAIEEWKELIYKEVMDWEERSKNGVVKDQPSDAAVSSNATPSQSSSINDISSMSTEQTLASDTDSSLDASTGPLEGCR

Sequence of Dual specificity tyrosine-phosphorylation-regulated kinase 1B (Homo sapiens) (Q9Y463 whole entry, looked up): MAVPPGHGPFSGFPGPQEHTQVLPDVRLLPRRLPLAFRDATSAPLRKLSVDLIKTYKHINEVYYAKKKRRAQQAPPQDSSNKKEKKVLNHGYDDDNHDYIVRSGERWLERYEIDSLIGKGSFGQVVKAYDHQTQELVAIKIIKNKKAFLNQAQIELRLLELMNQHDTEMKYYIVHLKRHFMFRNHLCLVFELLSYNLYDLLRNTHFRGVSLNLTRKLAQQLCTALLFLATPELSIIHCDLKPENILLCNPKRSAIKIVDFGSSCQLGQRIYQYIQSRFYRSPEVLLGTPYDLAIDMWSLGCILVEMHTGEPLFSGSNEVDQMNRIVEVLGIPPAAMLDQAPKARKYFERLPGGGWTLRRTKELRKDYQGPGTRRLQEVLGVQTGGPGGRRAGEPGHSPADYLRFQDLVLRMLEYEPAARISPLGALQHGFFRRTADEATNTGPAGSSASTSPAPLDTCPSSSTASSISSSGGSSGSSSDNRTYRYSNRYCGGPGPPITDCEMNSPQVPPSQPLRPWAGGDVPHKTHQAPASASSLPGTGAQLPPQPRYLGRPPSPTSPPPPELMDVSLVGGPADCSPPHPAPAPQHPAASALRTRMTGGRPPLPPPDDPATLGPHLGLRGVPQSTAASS
Sequence of Mitogen-activated protein kinase 8 (Homo sapiens) (P45983 whole entry): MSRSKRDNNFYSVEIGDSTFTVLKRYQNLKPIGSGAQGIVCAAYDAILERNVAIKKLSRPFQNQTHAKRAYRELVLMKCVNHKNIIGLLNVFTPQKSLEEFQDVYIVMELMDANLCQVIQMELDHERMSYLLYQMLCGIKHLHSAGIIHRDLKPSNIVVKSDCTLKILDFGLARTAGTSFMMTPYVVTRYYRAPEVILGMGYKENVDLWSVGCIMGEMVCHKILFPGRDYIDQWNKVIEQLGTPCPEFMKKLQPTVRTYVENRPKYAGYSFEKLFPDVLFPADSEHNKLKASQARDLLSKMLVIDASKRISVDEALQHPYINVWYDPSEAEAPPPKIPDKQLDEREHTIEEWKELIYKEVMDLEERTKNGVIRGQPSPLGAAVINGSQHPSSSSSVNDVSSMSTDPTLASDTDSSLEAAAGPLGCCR
Sequence of RAC-beta serine/threonine-protein kinase (Homo sapiens) (P31751 whole entry): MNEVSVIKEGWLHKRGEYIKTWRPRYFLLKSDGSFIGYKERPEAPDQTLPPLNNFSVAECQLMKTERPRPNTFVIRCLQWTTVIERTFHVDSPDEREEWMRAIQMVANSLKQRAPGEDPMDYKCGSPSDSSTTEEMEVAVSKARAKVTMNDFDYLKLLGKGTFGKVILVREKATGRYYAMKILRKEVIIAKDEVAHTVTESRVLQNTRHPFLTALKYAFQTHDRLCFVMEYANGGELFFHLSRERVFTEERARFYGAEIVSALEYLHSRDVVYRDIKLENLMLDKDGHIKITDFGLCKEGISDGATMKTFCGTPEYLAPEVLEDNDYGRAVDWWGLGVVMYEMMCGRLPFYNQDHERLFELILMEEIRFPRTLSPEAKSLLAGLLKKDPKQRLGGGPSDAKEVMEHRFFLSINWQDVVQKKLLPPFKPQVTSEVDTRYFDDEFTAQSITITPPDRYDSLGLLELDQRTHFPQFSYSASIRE
Sequence of Serine/threonine-protein kinase B-raf (Homo sapiens) (P15056 whole entry): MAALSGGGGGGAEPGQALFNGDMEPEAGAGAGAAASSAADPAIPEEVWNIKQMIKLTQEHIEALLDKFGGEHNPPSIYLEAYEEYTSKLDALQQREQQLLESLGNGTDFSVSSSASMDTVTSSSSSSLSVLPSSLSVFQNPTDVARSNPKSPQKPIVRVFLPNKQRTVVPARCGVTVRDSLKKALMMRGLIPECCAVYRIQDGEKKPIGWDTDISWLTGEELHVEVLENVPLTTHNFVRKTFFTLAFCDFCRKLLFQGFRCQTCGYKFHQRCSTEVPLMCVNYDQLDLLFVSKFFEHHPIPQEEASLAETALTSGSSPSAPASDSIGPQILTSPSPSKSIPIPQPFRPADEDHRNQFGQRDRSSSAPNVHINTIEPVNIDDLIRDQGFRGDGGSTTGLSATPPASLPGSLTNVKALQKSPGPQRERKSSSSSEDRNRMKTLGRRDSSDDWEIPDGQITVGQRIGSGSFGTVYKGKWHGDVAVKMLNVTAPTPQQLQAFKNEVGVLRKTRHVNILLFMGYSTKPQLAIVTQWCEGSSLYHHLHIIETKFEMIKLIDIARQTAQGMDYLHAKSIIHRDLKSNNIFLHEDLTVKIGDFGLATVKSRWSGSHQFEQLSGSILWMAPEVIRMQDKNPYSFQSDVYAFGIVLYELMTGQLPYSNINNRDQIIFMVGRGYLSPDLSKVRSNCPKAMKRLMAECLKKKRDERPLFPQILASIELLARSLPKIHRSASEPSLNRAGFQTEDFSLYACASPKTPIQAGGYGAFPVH
Sequence of MAP kinase-interacting serine/threonine-protein kinase 2 (Homo sapiens) (Q9HBH9 whole entry, looked up): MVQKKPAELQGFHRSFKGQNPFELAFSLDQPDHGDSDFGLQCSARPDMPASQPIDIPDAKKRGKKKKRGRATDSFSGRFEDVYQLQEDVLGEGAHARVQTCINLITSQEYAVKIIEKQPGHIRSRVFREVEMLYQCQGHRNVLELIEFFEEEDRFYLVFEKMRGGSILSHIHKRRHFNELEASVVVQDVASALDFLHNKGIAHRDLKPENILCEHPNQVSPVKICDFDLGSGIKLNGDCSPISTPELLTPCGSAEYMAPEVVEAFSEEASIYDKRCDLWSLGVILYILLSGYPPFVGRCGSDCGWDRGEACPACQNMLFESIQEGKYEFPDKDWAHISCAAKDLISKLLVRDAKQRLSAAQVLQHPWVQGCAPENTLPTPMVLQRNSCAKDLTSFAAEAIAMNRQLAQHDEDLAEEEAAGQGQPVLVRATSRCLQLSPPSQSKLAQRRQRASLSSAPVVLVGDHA
Sequence of Dual specificity mitogen-activated protein kinase kinase 1 (Homo sapiens) (Q02750 whole entry): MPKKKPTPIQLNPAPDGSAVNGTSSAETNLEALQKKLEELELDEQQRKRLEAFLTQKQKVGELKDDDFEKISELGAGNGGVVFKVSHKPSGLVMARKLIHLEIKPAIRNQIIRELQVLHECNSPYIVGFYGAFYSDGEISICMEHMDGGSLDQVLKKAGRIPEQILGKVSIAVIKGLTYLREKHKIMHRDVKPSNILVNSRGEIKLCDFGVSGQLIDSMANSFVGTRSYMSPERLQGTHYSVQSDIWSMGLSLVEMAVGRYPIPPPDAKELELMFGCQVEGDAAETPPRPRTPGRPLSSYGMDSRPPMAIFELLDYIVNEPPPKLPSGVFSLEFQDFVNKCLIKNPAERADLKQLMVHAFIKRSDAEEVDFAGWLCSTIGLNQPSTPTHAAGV

Activity [1]: 3.6% | Activity [2]: 87% | Activity [3]: 37% | Activity [4]: 100%
SMILES: CO[C@@H]1[C@H](N(C)C(=O)CCC(=O)NCCC(=O)NCCC(=O)NCCC(N)=O)C[C@H]2O[C@]1(C)n1c3ccccc3c3c4c(c5c6ccccc6n2c5c31)C(=O)NC4

Activity [5]: 14% | Activity [6]: 83% | Activity [7]: 17%
SMILES: CO[C@@H]1[C@H](N(C)C(=O)CCC(=O)NCCC(=O)NCCC(=O)NCCC(=O)NCCC(=O)NCCC(=O)NCCC(=O)NCCC(=O)N[C@H]2CSSC[C@@H](C(=O)NCC(N)=O)NC(=O)CNC(=O)[C@H](Cc3ccccc3)NC(=O)[C@H](C(C)C)NC(=O)[C@H](CCCNC(=N)N)NC(=O)[C@H](Cc3ccccc3)NC(=O)[C@H](C(C)C)NC2=O)C[C@H]2O[C@]1(C)n1c3ccccc3c3c4c(c5c6ccccc6n2c5c31)C(=O)NC4 ({Staurosporine-Suc-βAla-βAla-βAla-βAla-βAla-βAla-βAla}-CVFRVFGCG-NH2; disulfide 1-8)

Activity [8]: 96% | Activity [9]: 79% | Activity [10]: 100% | Activity [11]: 88%
SMILES: CO[C@@H]1[C@H](N(C)C(=O)CCC(=O)NCCC(=O)NCCC(=O)NCCC(=O)NCCC(=O)NCCC(=O)NCCC(=O)NCCC(=O)N[C@H]2CNC(=O)C[C@@H](C(N)=O)NC(=O)CNC(=O)[C@H](Cc3ccccc3)NC(=O)[C@H](C(C)C)NC(=O)[C@H](CCCNC(=N)N)NC(=O)[C@H](Cc3ccccc3)NC(=O)[C@H](C(C)C)NC2=O)C[C@H]2O[C@]1(C)n1c3ccccc3c3c4c(c5c6ccccc6n2c5c31)C(=O)NC4 ({Staurosporine-Suc-βAla-βAla-βAla-βAla-βAla-βAla-βAla}-[Dap]VFRVFGD-NH2; lactam 1-8)

Source: ChEMBL document CHEMBL1152541, “Staurosporine tethered peptide ligands that target cAMP-dependent protein kinase (PKA): optimization and selectivity profiling” (Bioorg Med Chem, 2009)
